Assays:
[1] = Lipophilic-hydrophilic balance, Rm of the compound by reversed-phase partition chromatography; assay type: physicochemical
Mus musculus = assay: Toxicity in ip dosed mouse assessed as optimum dose that providing maximum increase in life span administered qd for 1 to 5 days; assay type: organism-based; details: in vivo
How it was run: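 Mice were C3H/DBA2 F1 hybrids weighing 18.5-22.5 g. L1210 cells (10^5) were implanted ip or sc above the right axilla. Daily ip treatment began 24 h later and continued for 5 days (dq 1-5), given in water or as a homogenized suspension in aqueous methylcellulose. The optimum dose (mg/kg/day) is the one giving maximum life-span increase (T/C% - 100). Groups were six mice; 50-day survivors were counted.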

L1210 [2] = assay: Antitumor activity against mouse L1210 cells intraperitoneally xenografted in ip dosed C3H/DBA2 F1 hybrid mouse assessed as increase in host lifespan administered daily for 5 days starting 24 hrs post-tumor implantation; assay type: functional
How it was run: (§1)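 10⁵ L1210 cells implanted ip into 18.5-22.5-g C3H/DBA2 F1 mice. Daily ip treatment for 5 days from 24 h after implant, as water-soluble salts (methanesulfonate or hydrochloride) or as homogenized suspensions in aqueous methylcellulose. Groups of six mice. Read-out is increase in life span (T/C% − 100) at the optimum dose (maximal life-span increase, mg/kg/day); 50-day survivors counted.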

L1210 [3] = assay: Antitumor activity against mouse L1210 cells subcutaneously xenografted in ip dosed C3H/DBA2 F1 hybrid mouse assessed as increase in host lifespan administered daily for 5 days starting 24 hrs post-tumor implantation; assay type: functional
How it was run: as §1, with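 “implanted sc above the right axilla” for “implanted ip”, “ip dosing” for “ip treatment”, “salts” for “salts (methanesulfonate or hydrochloride)”, “mice. Increase” for “mice. Read-out is increase”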

Row | Structure (SMILES) | Rm [1] | Activity (Mus musculus) [mg/kg] | ILS (L1210 [2]) [%] | ILS (L1210 [3]) [%]
1 | CCCC(=O)N(c1ccc(Nc2c3ccccc3nc3ccccc23)cc1)S(C)(=O)=O.Cl | 0.28 | 400 | 31 | 
2 | Br.CCCCCCCCCCCC(=O)N(c1ccc(Nc2c3ccccc3nc3cc(NC(C)=O)ccc23)cc1)S(C)(=O)=O | 0.81 | 30 | 72 | 41
3 | CCCC(=O)N(c1ccc(Nc2c3ccccc3nc3cc(NC(C)=O)ccc23)cc1)S(C)(=O)=O.Cl | 0.22 | 50 | 98 | 62
4 | CCCCCCC(=O)N(c1ccc(Nc2c3ccccc3nc3cc([N+](=O)[O-])ccc23)cc1)S(C)(=O)=O | 0.5 | 9 | 48 | 41
5 | CCCCCCCCC(=O)N(c1ccc(Nc2c3ccccc3nc3cc(N)ccc23)cc1)S(C)(=O)=O.Cl | 0.59 | 2.5 | 64 | 
6 | COc1cc(NS(C)(=O)=O)ccc1Nc1c2ccccc2nc2cc(/N=N/N(C)C)ccc12.Cl | 0.38 | 10 | 141 | 34
7 | CCC(C)C(=O)N(c1ccc(Nc2c3ccccc3nc3cc(NC(C)=O)ccc23)cc1)S(C)(=O)=O.Cl (configuration not stated) | 0.38 | 50 | 68 | 31
8 | CCN(CC)/N=N/c1ccc2c(Nc3ccc(NS(C)(=O)=O)cc3)c3ccccc3nc2c1.CS(=O)(=O)O |  | 25 | 96 | 28
9 | CCCCCCCCC(=O)N(c1ccc(Nc2c3ccccc3nc3ccccc23)cc1)S(C)(=O)=O.Cl | 0.74 | 400 | 31 | 
10 | Br.CCCCCCCCC(=O)N(c1ccc(Nc2c3ccccc3nc3cc(NC(C)=O)ccc23)cc1)S(C)(=O)=O | 0.72 | 45 | 143 | 83
11 | CCCCC(=O)N(c1ccc(Nc2c3ccccc3nc3c(C)cccc23)c(OC)c1)S(C)(=O)=O | 0.66 | 250 | 50 | 
12 | CCC(=O)N(c1ccc(Nc2c3ccc([N+](=O)[O-])cc3nc3c(C)cccc23)cc1)S(C)(=O)=O | 0.2 | 50 | 81 | 27
13 | Br.CCCCCCCC(=O)N(c1ccc(Nc2c3ccccc3nc3cc(NC(C)=O)ccc23)cc1)S(C)(=O)=O | 0.69 | 22 | 83 | 45
14 | CC(C)(C)C(=O)N(c1ccc(Nc2c3ccccc3nc3ccccc23)cc1)S(C)(=O)=O.Cl | 0.31 | 250 | 47 | 
15 | Br.CCCCCCCCCC(=O)N(c1ccc(Nc2c3ccccc3nc3cc(NC(C)=O)ccc23)cc1)S(C)(=O)=O | 0.76 | 50 | 98 | 65
16 | CCCCCC(=O)N(c1ccc(Nc2c3ccccc3nc3cc(NC(C)=O)ccc23)cc1)S(C)(=O)=O.Cl | 0.51 | 42 | 81 | 43
17 | CCCCCCCC(=O)N(c1ccc(Nc2c3ccccc3nc3cc(N)ccc23)cc1)S(C)(=O)=O.Cl | 0.57 | 2.5 | 119 | 
18 | CCCCCC(=O)N(c1ccc(Nc2c3ccccc3nc3c(C)cccc23)c(OC)c1)S(C)(=O)=O | 0.79 | 66 | 39 | 
19 | CCCC(=O)N(c1ccc(Nc2c3ccccc3nc3cc([N+](=O)[O-])ccc23)cc1)S(C)(=O)=O | 0.27 | 50 | 52 | 
20 | COc1cc(NS(C)(=O)=O)ccc1Nc1c2ccccc2nc2cc(N=[N+]=[N-])ccc12.Cl | 0.14 | 8 | 118 | 47

Row | Structure (SMILES) | Rm [1] | Activity (Mus musculus) [mg/kg] | ILS (L1210 [2]) [%] | ILS (L1210 [3]) [%]
21 | CS(=O)(=O)Nc1ccc(Nc2c3ccccc3nc3cc([N+](=O)[O-])ccc23)cc1 | -0.07 | 25 | 123 | 43
22 | COc1cc(N(C(C)=O)S(C)(=O)=O)ccc1Nc1c2ccccc2nc2ccccc12.Cl | 0.05 | 6 | 70 | 33
23 | COc1cc(NS(C)(=O)=O)ccc1Nc1c2ccccc2nc2c(C)cccc12 | 0.11 | 6 | 111 | 47
24 | CCCCCCCC(=O)N(c1ccc(Nc2c3ccccc3nc3ccccc23)cc1)S(C)(=O)=O.Cl | 0.68 | 400 | 41 | 
25 | CS(=O)(=O)Nc1ccc(Nc2c3ccccc3nc3cc(N)ccc23)cc1 | -0.17 | 2.5 | 81 | 
26 | CC(=O)N(c1ccc(Nc2c3ccccc3nc3cc(N)ccc23)cc1)S(C)(=O)=O.Cl | -0.22 | 2 | 74 | 
27 | CCN(CC)/N=N/c1ccc2c(Nc3ccc(NS(C)(=O)=O)cc3)c3ccccc3nc2c1 | 0.49 |  |  | 
28 | CCCCC(=O)N(c1ccc(Nc2c3ccccc3nc3cc(N)ccc23)cc1)S(C)(=O)=O.Cl | 0.31 | 1 | 61 | 
29 | CCC(=O)N(c1ccc(Nc2c3ccccc3nc3c(C)cccc23)c(OC)c1)S(C)(=O)=O | 0.37 | 25 | 31 | 
30 | CCCC(=O)N(c1ccc(Nc2c3ccccc3nc3cc(N)ccc23)cc1)S(C)(=O)=O.Cl | 0.13 | 1 | 53 | 
31 | CCCC(=O)N(c1ccc(Nc2c3ccccc3nc3c(C)cccc23)c(OC)c1)S(C)(=O)=O | 0.53 | 75 | 52 | 
32 | CCOC(=O)CCC(=O)N(c1ccc(Nc2c3ccccc3nc3c(C)cccc23)c(OC)c1)S(C)(=O)=O.CS(=O)(=O)O |  | 13.3 | 40 | 
33 | CCOC(=O)CCC(=O)N(c1ccc(Nc2c3ccccc3nc3c(C)cccc23)c(OC)c1)S(C)(=O)=O | 0.62 | 18 | 43 | 
34 | CCCCCC(=O)N(c1ccc(Nc2c3ccccc3nc3cc(N)ccc23)cc1)S(C)(=O)=O.Cl | 0.43 | 2 | 46 | 
35 | CCCOC(=O)CCC(=O)N(c1ccc(Nc2c3ccccc3nc3c(C)cccc23)c(OC)c1)S(C)(=O)=O | 0.75 | 75 |  | 
36 | CCCCCC(=O)N(c1ccc(Nc2c3ccccc3nc3ccccc23)cc1)S(C)(=O)=O.Cl | 0.45 | 150 | 41 | 
37 | COc1cc(N(C(C)=O)S(C)(=O)=O)ccc1Nc1c2ccccc2nc2c(C)cccc12 | 0.24 | 7.5 | 38 | 
38 | CCCCCCC(=O)N(c1ccc(Nc2c3ccccc3nc3cc(N)ccc23)cc1)S(C)(=O)=O.Cl | 0.51 | 2 | 31 | 
39 | Br.CCC(=O)N(c1ccc(Nc2c3ccccc3nc3cc(N)ccc23)cc1)S(C)(=O)=O | -0.04 | 2 | 49 | 

— ChEMBL document CHEMBL3244308, “Potential antitumor agents. 22. Latentiated congeners of the 4'-(9-acridinylamino)methanesulfonanilides” (J Med Chem, 1977)
